Broadly, the EC50 is the concentration at which the effect is half-maximal. Broadly, the IC50 is the concentration that inhibits the measured activity by half.

The source made the active and inactive calls. The calls are words filed in the database; no cut-off is given here.

Experimental findings from ChEMBL document CHEMBL4699639, “Discovery of Novel 2-Aniline-1,4-naphthoquinones as Potential New Drug Treatment for Leber's Hereditary Optic Neuropathy (LHON)” (J Med Chem, 2020) are described below.

The subject of data set [1] is HepG2. Kind of data set: (§1) Suppression of rotenone-induced ATP depletion in human HepG2 cells assessed as rescue of ATP level at 5 uM incubated for 2 hrs by Celltiter-Glo assay relative to control. Type of data set: functional. The method, boiled down: (§2)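 HepG2 cells seeded 10×10^3 per well in 1 g/L glucose, 2% FBS medium the day before. Switched to glucose- and FBS-free medium containing 10 µM rotenone, with compound added at the same time, 2 h at 37 °C. ATP read by CellTiter-Glo luminescence, normalized to DMSO cells without rotenone. Mean ± SEM of ≥3 independent runs. Complex III inhibitors, where used, at 50 nM.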
For orientation: In ATP-based viability assays light output follows the ATP content of the culture.

The nature of data set [2]: Suppression of rotenone-induced ATP depletion in human HepG2 cells incubated for 2 hrs by Celltiter-Glo assay. Type of data set: functional, cell-based. The settings on record: HepG2, 2 h. The method, boiled down: as §2
Data set [3] can be described thus: Suppression of rotenone-induced ATP depletion in human HepG2 cells assessed as rescue of ATP level incubated for 2 hrs by Celltiter-Glo assay relative to control. Type of data set: functional. On the set-up: concentration or dose not given beside the values. The essentials:
as §2

Data set [4] in a line: Cytoprotection against rotenone-induced C57BL/6J mouse retinal ganglion cells loss assessed as cell survival at 10 uM incubated for 24 hrs by Hoechst 33342 staining based counting method (reference value: 41%). Type of data set: functional. The settings on record: RGC, read-out: Activity. The method, boiled down:
(§3)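 Retinal explants from 6–8 month old female wild-type C57BL/6J mice, enucleated eyes placed in ice-cold HBSS. Explants incubated 24 h ex vivo in pre-warmed Neurobasal A with compounds in 0.1% DMSO, alone for toxicity or with 100 µM rotenone for activity. Hoechst 33342-stained nuclei (and anti-RBPMS-positive RGCs) counted in the central retina ganglion cell layer. Mean ± SEM, 1-way ANOVA with Tukey.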

In data set [5] the test system is SH-SY5Y. Kind of data set: Cytotoxicity against human SH-SY5Y cells assessed as reduction in cell viability at 25 uM incubated for 24 hrs by Celltiter-blue assay. Type of data set: cell-based. The method, boiled down:
(§4)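 HepG2 or SH-SY5Y seeded 10×10^3 per well the day before in 1 g/L glucose medium with 2% FBS. Medium replaced with fresh 2% FBS, 1 g/L glucose medium containing compound (25 µM) for 24 h at 37 °C. CellTiter-Blue added for 4 h, fluorescence read at 560/590 nm. Viability given as % of vehicle/untreated cells. Mean ± SEM of ≥3 independent runs.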
(The colour change of resazurin is a common sign of viable cells or microbes.)

Data set [6] concerns HepG2. In words: Cytotoxicity against human HepG2 cells assessed as reduction in cell viability incubated for 24 hrs by Celltiter-blue assay. Type of data set: cell-based. Conditions: HepG2, 24 h.
The test system of data set [7] is HepG2. In words: Suppression of rotenone-induced ATP depletion in human HepG2 cells assessed as rescue of ATP level at 5 uM incubated for 2 hrs in presence of complex III inhibitor antimycin by Celltiter-Glo assay. Type of data set: functional, cell-based. The method, boiled down:
as §2

Data set [8] deals with SH-SY5Y. In words: Cytotoxicity against human SH-SY5Y cells assessed as reduction in cell viability incubated for 24 hrs by Celltiter-blue assay. Type of data set: cell-based.
Data set [9] is described as follows: as §1. Type of data set: functional. The essentials: as §2
Data set [10] can be described thus: Cytotoxicity against human HepG2 cells assessed as cell viability at 25 uM incubated for 24 hrs by Celltiter-blue assay relative to control. Type of data set: cell-based. The settings on record: read-out: Activity. The essentials: as §4
The subject of data set [11] is HepG2. Kind of data set: Suppression of rotenone-induced ATP depletion in human HepG2 cells assessed as increase in rescue of ATP level at 0.1 to 1 uM incubated for 2 hrs by Celltiter-Glo assay. Type of data set: functional, cell-based. Conditions: dose microM 0.1-1, time 2.0 hrs. The method, boiled down: as §2
A short description of data set [12]: Cytotoxicity against C57BL/6J mouse RGC cells at 20 uM incubated for 24 hrs by Hoechst 33342 staining based counting method. Type of data set: cell-based. The method, boiled down: as §3
Data set [13] relates to HepG2. Kind of data set: Suppression of rotenone-induced ATP depletion in human HepG2 cells assessed as rescue of ATP level at 5 uM incubated for 2 hrs in presence of complex III inhibitor myxothiazol by Celltiter-Glo assay. Type of data set: functional, cell-based. The essentials: as §2
Data set [14] has as its system HepG2. In words: Suppression of rotenone-induced ATP depletion in human HepG2 cells assessed as rescue of ATP level at 5 uM incubated for 2 hrs in presence of NQO1 inhibitor dicoumarol by Celltiter-Glo assay. Type of data set: functional, cell-based.
The target of data set [15] is NAD(P)H dehydrogenase [quinone] 1 (Homo sapiens) (UniProt P15559). Kind of data set: Substrate activity at recombinant NQO1 (unknown origin) assessed as reduction in NADH level at 20 uM measured for 6 mins by microplate reader analysis.
Sequence of NAD(P)H dehydrogenase [quinone] 1 (Homo sapiens) (P15559 whole entry): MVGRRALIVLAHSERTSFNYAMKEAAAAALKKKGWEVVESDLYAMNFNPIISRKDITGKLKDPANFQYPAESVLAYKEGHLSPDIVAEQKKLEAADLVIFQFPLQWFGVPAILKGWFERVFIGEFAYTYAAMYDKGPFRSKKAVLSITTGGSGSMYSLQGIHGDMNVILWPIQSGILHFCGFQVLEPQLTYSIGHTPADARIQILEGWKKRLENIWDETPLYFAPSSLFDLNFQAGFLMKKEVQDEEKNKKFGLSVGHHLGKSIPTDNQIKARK
Data set [16] concerns SH-SY5Y. In words: Cytotoxicity against human SH-SY5Y cells assessed as reduction in cell viability by WST-1 assay. Type of data set: cell-based. Background: Formazan colour is commonly taken as a measure of viable cells.
Data set [17] is described as follows: Cytotoxicity against […] assessed as reduction in cell viability by WST-1 assay. Type of data set: cell-based. Conditions: r28.
Data set [18] relates to HepG2. In words: Suppression of rotenone-induced ATP depletion in human HepG2 cells assessed as rescue of ATP level at 5 uM incubated for 2 hrs in presence of NQO1 irreversible inhibitor ES936 by Celltiter-Glo assay. Type of data set: functional, cell-based.
Data set [19] addresses NAD(P)H dehydrogenase [quinone] 1 (Homo sapiens) (UniProt P15559). Kind of data set: Substrate activity at NQO1 in human HepG2 cells assessed as reduction in cell viability in presence of NQO1 inhibitor dicoumarol by WST-1 assay. Type of data set: cell-based.
In data set [20] the test system is HepG2. In words: Suppression of rotenone-induced ATP depletion in human HepG2 cells assessed as increase in rescue of ATP level at 1 uM incubated for 2 hrs by Celltiter-Glo assay. Type of data set: functional, cell-based. The method, boiled down: as §2
In data set [21] the target is NAD(P)H dehydrogenase [quinone] 1 (Homo sapiens) (UniProt P15559). In words: Substrate activity at NQO1 in human HepG2 cells assessed as reduction in cell viability by WST-1 assay. Type of data set: cell-based.
Data set [22] in a line: Cytotoxicity against C57BL/6J mouse RGC cells assessed as reduction in number of cells at 50 uM incubated for 24 hrs by Hoechst 33342 staining based counting method. Type of data set: cell-based. The method, boiled down:
as §3

The nature of data set [23]: Cytotoxicity against C57BL/6J mouse RGC cells assessed as reduction in number of cells at 100 uM incubated for 24 hrs by Hoechst 33342 staining based counting method. Type of data set: cell-based. The method, boiled down:
as §3

Data set [24] has as its system RGC. In words: Cytoprotection against rotenone-induced C57BL/6J mouse retinal ganglion cells loss assessed as increase in cell survival at 3 uM incubated for 24 hrs by Hoechst 33342 staining based counting method. Type of data set: functional, tissue-based. Conditions: in the assay text read “anti-RBPMS antibody staining” for “Hoechst 33342 staining”. The method, boiled down: as §3

Data set [25] deals with HepG2. Kind of data set: Cytotoxicity against human HepG2 cells assessed as cell reduction in cell viability at 25 uM incubated for 24 hrs by Celltiter-blue assay. Type of data set: cell-based. Conditions: hepg2, 24 h. The essentials: as §4

With `NC1=C(Cl)C(=O)c2ccccc2C1=O`, the result in [1] was inactive.
`COC1=C(OC)C(=O)C(CCCCCCCCCCO)=C(C)C1=O` [IDEBENONE]: the 50% effective concentration (EC50) in [2] turned out to be 0.94 µM. Moreover, the Activity in [3] is recorded as 44.3%; in [5], “Toxic”; in data set [9] it was 70%; in data set [12] it was “Toxic”. In addition, the viability at 10 µM in data set [4] was determined as 73%. The IC50 in data set [6] turned out to be 64.5 µM; in [8] it was 15.9 µM. Besides, the outcome in data set [7] and in data set [13] was inactive. The viability at 24 h, 25 µM in [10] is 92.8%. In [11], the outcome was Active.
For the molecule `O=C1C(Cl)=C(NCCC(F)(F)F)C(=O)c2ccccc21`, in data set [1], the outcome was inactive.
Regarding `COC1=C(Nc2ccc(F)c(C(F)(F)F)c2)C(=O)c2ccccc2C1=O`, the EC50 in data set [2] came out at 0.46 µM. Moreover, the Activity in data set [3] is reported as 58.6%; in [5], “Non-Toxic”; in data set [16], “Non-Toxic”; in [17], “Non-Toxic”. Also, the result in data set [14], in data set [7], in [18], in [19] and in [13] was inactive. Moreover, the IC50 in data set [6] and in data set [8] was greater than 100 µM in each case. The result in [15], in data set [11], in data set [20] and in data set [21] was Active. Besides, the viability at 24 h, 25 µM in data set [10] came to 96.5%.
The molecule `CC1=C(Nc2ccc(F)c(C(F)(F)F)c2)C(=O)c2ccccc2C1=O` displayed an EC50 in [2] of 0.91 µM. The Activity in [3] is given as 52.6%; in data set [5], “Non-Toxic”; in data set [16] it was “Non-Toxic”; in data set [17] it was “Non-Toxic”. Besides, the outcome in [14], in data set [7], in data set [18], in [19] and in data set [13] was inactive. Further, the IC50 in [6] and in data set [8] was greater than 100 µM in each case. Further, the viability at 24 h, 25 µM in data set [10] was 101%. The outcome in [11], in data set [20] and in data set [21] was Active.
For `CSC1=C(Nc2ccc(F)c(C(F)(F)F)c2)C(=O)c2ccccc2C1=O`, the EC50 in [2] turned out to be 0.36 µM. Besides, the Activity result in data set [22] was “Non-Toxic”; in data set [3] it was 55.7%; in [5], “Toxic”; in [16], “Non-Toxic”; in data set [17] it was “Non-Toxic”; in [23] it was “Toxic”. Moreover, the Activity result in data set [25] was “Toxic”. The result in data set [14], in data set [7], in [18], in data set [19] and in data set [13] was inactive. Also, the IC50 is 30.5 µM in data set [6] and greater than 100 µM in data set [8]. Also, the result in data set [15], in data set [24], in [11], in data set [20] and in [21] was Active. Further, the viability at 24 h, 25 µM in data set [10] was 76.9%.
